Consider 28 compounds from ChEMBL document CHEMBL1157639, “Identification of inhibitors of drug-resistant Candida albicans strains from a library of bicyclic peptidomimetic compounds” (2010).

Broadly, the inhibition is how much of the control response was suppressed. A high value points to a response far below the control.

The target of test [1] is Secreted aspartic protease 2 (Candida albicans) (UniProt P0CS83). In words: Inhibition of Candida albicans SAP2 at 20 uM by spectrophotometry relative to pepstatin A. In a few lines: (§1)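 Sample was mixed with 1% (w/v) BSA substrate in 50 mM sodium citrate, pH 3.2, plus SAP2 protease (1 μg/mL stock solution) and incubated 30 min at 37 °C. The reaction was stopped with 10% TCA, kept 30 min on ice, and centrifuged; supernatant A280 was read. Percent inhibition was taken from ΔOD, with control proteinase minus proteinase plus pepstatin A set as 100%.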
Sequence of Secreted aspartic protease 2 (Candida albicans) (P0CS83 57-398 limits assumed): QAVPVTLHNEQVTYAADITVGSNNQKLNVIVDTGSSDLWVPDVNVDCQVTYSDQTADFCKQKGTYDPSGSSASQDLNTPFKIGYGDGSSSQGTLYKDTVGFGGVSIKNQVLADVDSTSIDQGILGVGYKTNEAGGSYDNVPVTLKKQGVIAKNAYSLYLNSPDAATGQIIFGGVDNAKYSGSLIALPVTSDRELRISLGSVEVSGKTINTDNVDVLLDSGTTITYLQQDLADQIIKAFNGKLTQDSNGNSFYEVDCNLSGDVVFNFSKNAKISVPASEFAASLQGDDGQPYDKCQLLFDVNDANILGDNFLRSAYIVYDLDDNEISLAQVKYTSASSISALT

Test [2] has the same target. In words: Inhibition of Candida albicans SAP2 at 10 uM by spectrophotometry relative to pepstatin A. In a few lines: as §1
For test [3] the target is unchanged. Kind of test: Inhibition of Candida albicans SAP2 at 10 uM by spectrophotometry. In outline: as §1

`CC(C)C[C@@H](CO)NC(=O)[C@H]1OC2CN(Cc3ccccc3)C(=O)C1O2` (single isomer, unassigned) gave an inhibition in test [1] of 33%.

As for `O=C(NCCCO)[C@@H]1O[C@H]2CN(Cc3ccccc3)C(=O)[C@@H]1O2`, the inhibition in test [1] was 23%.

In test [1], `O=C([C@H]1O[C@H]2CN(Cc3ccccc3)C(=O)[C@@H]1O2)N1CCCCC1` yielded an inhibition of 50%.

On to `O=C([C@@H]1O[C@H]2CN(Cc3ccccc3)C(=O)[C@@H]1O2)N1CCOCC1`, for which the figures for the inhibition in test [1], in test [2] and in test [3] were 62%, 92% and 31%, respectively.

Compound `O=C([C@@H]1O[C@H]2CN(Cc3ccccc3)C(=O)[C@@H]1O2)N1CCSCC1` showed an inhibition in test [1] of 58%.

On to `CC(C)C[C@@H](CO)N(Cc1ccccc1)C(=O)[C@@H]1O[C@H]2CN(Cc3ccccc3)C(=O)[C@@H]1O2`, for which, in test [1], the inhibition turned out to be 35%.

For the compound `O=C([C@@H]1O[C@H]2CN(Cc3ccccc3)C(=O)[C@@H]1O2)N1CCCNCC1`, the inhibition in test [1] came out at 63%; in test [2], 19%; in test [3] it was 10%.

For the compound `O=C(NCCO)[C@@H]1O[C@H]2CN(Cc3ccccc3)C(=O)[C@@H]1O2`, in test [1], the inhibition stood at 71%.

`O=C(N[C@@H](CO)Cc1ccccc1)[C@@H]1O[C@H]2CN(Cc3ccccc3)C(=O)[C@@H]1O2`: in test [1], the inhibition was 29%.

The compound `CC(C)C[C@H](CO)NC(=O)[C@H]1O[C@@H]2CN(Cc3ccccc3)C(=O)[C@@H]1O2` came in with an inhibition in test [1] of 60%.

Consider `O=C1[C@@H]2O[C@H](CN1Cc1ccccc1)O[C@H]2C(=O)N1CCC[C@H]1CO`, for which the inhibition in test [1] is 48%.

As to `CC(C)C[C@H](CO)NC(=O)[C@@H]1O[C@H]2CN(Cc3ccccc3)C(=O)[C@H]1O2`, the inhibition in test [1] worked out at 29%.

For `O=C(N[C@H](CO)Cc1ccccc1)[C@@H]1O[C@H]2CN(Cc3ccccc3)C(=O)[C@@H]1O2`, in test [1], the inhibition was determined as 30%.

`C[C@@H](CO)NC(=O)[C@@H]1O[C@H]2CN(Cc3ccccc3)C(=O)[C@@H]1O2` gave an inhibition in test [1] of 35%.

Turning to `O=C([C@@H]1O[C@H]2CN(Cc3ccccc3)C(=O)[C@@H]1O2)N1CCN(CCO)CC1`, the inhibition in test [1] was found to be 58%; in test [2] it was 92%; in test [3], 31%.

Regarding `O=C(NCC(F)(F)F)[C@@H]1O[C@H]2CN(Cc3ccccc3)C(=O)[C@@H]1O2`, the figures for the inhibition in test [2] and in test [3] were 87% and 22%, respectively.

Compound `O=C(N[C@@H](CO)c1ccccc1)[C@@H]1O[C@H]2CN(Cc3ccccc3)C(=O)[C@@H]1O2` registered an inhibition in test [1] of 31%.

On to `CCOC(=O)N1CCN(C(=O)[C@@H]2O[C@H]3CN(Cc4ccccc4)C(=O)[C@@H]2O3)CC1`, for which the inhibition amounted to 74% in test [1], 19% in test [2] and 10% in test [3].

Take `NCCNC(=O)[C@@H]1O[C@H]2CN(Cc3ccccc3)C(=O)[C@@H]1O2`: the inhibition in test [1] came to 63%.

In the case of `O=C(NCC(F)(F)F)[C@@H]1O[C@@]2(c3ccccc3)CN(C(c3ccccc3)c3ccccc3)C[C@@H]1O2`, the inhibition in test [2] stood at 12%; in test [3], 3%.

Consider `CCOC(=O)C1CCN(C(=O)[C@@H]2O[C@@H]3O[C@H]2C(=O)N(Cc2ccccc2)[C@H]3Cc2ccccc2)CC1`, for which the inhibition came out at 87% in test [2] and 17% in test [3].

For `O=C1[C@@H]2O[C@H](CN1Cc1ccccc1)O[C@H]2C(=O)N1CCC[C@@H]1CO`, the inhibition in test [1] came out at 34%.

With `CCCNC(=O)[C@@H]1O[C@@]2(c3ccccc3)CN(C(c3ccccc3)c3ccccc3)C[C@@H]1O2`, the values for the inhibition in test [2] and in test [3] were 12% and 3%, respectively.

Consider `CNC(=O)[C@@H]1O[C@H]2CN(Cc3ccccc3)C(=O)[C@@H]1O2`, for which the inhibition in test [2] stood at 18%; in test [3], 4%.

On to `CC(NC(=O)[C@@H]1O[C@H]2CN(Cc3ccccc3)C(=O)[C@@H]1O2)c1ccccc1` (stereo not given in full), for which the inhibition in test [2] was 87%; in test [3] it was 22%.

For `O=C(NCc1ccccc1)[C@@H]1O[C@H]2CN(Cc3ccccc3)C(=O)[C@@H]1O2`, the results for the inhibition in test [2] and in test [3] were 18% and 4%, respectively.

Regarding `CC(NC(=O)[C@@H]1O[C@@H]2O[C@H]1C(=O)N(Cc1ccccc1)[C@H]2Cc1ccccc1)c1ccccc1` (stereo not given in full), the inhibition in test [2] is 42%; in test [3] it was 8%.

As to `C#CCNC(=O)[C@@H]1O[C@@]2(c3ccccc3)CN(C(c3ccccc3)c3ccccc3)C[C@@H]1O2`, the values for the inhibition in test [2] and in test [3] were 12% and 3%, respectively.
